Laboratory results from the RNAGym collection of RNA variant scans (doi:10.1126/science.aae0568).
Variants at the floor of the assay were thinned out.

B1: tRNA (parent)
chain: GUUCCGUUGGCGUAAUGGUAACGCGUCUCCCUCCUAAGGAGAAGACUGCGGGUUCGAGUCCCGUACGGAACG

Variants of: B1
Assay: yeast fitness relative to wild type (ratio to wild type); higher = fitter; tRNA-Arg(CCU), competitive growth, 37 C, YPD
How it was run: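 Start and end populations of a pooled competition were compared by 100-nucleotide paired-end sequencing of gene amplicons. The Saccharomyces cerevisiae strains carried tRNA-Arg(CCU) gene variants at the native genomic locus, synthesised with a 3% per-site mutation rate at 69 sites, and competed in YPD at 37°C for 24 hours in six parallel replicates. Darwinian fitness relative to wild type was based on the change in genotype frequencies. Genotypes required ≥ 100 starting reads, and estimates < 0.5 were set to 0.5.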

Variant	yeast fitness
C24G A45C	0.629
C24U C31G C55A A57U U59C C60U	≤ 0.5
C24U A57G C60U G68C	≤ 0.5
C24U A42G A43G	0.733
C24G A42G A43U U47A	0.635
C24G G25A A45G C60A	≤ 0.5
C24G C33G A36C A37C A42C A65U	≤ 0.5
C24G A40C	0.601
C24G A40G	0.647
C24G C30U C61G	≤ 0.5
C24U C34A	0.783
C24G C49A	≤ 0.5
C24U A43U C49U C66U	0.576
C24U C62U	0.976
C24U A43G	1.02
C24G C29U U35C	≤ 0.5
C24G C31U C33G	≤ 0.5
C24G U26A C33U	≤ 0.5
C24G C61G	0.537
C24G A42C C66U	≤ 0.5
C24G A36C A42U A43G	≤ 0.5

Variant	yeast fitness
C24A U47G G58A C62A	≤ 0.5
C24G A36C C55U	≤ 0.5
C24U C34U U35G	≤ 0.5
C24U A37G A45U A69C	≤ 0.5
C24U C30G A45C A70C	≤ 0.5
C24U A42G G50A	≤ 0.5
C24G C27U A40U U59C G68A	0.582
C24U C34U U59G	≤ 0.5
C24G A43G C49U C55G	0.643
C24U C34U G48C	≤ 0.5
C24U G25C C31A C33G A65U	0.584
C24U A42U A43C A57C C60A	0.637
C24A U32A C55A G68C	≤ 0.5
C24U A36U C55G A57G G63C	≤ 0.5
C24G C33G A36C A37C A42C	0.505
C24U C34U A57U G67C	≤ 0.5
C24U C27A C30G	≤ 0.5
C24G A36C A40G A45U	≤ 0.5
C24G A37G G58A G67A	≤ 0.5
C24G G44A	0.568
C24G G44C	0.66

Variant	yeast fitness
C24G C33U C61A A69U	≤ 0.5
C24G U28C G50C	≤ 0.5
C24G C27U C33U G52C A65G	≤ 0.5
C24U C27G C61G	≤ 0.5
C24G C49G C55A	≤ 0.5
C24G U28C C31G C66U	≤ 0.5
C24U A43C A70U	0.59
C24G C31A	0.526
C24G C31U	0.571
C24U C29A U32A C46G A70C	≤ 0.5
C24G C30U A43U	0.549
C24G C33G G51A U53A G56A G67C	0.541
C24G A36C U54G	≤ 0.5
C24U A36G G63C	≤ 0.5
C24U C49U C55G A70U	0.559
C24G A69C	0.617
C24G C27U A40U A57G C62G	≤ 0.5
C24G C29U G51C A70U	≤ 0.5
C24U C29U G51U	≤ 0.5
C24U A57G	0.809
C24G C30G G39A G52A C55U	≤ 0.5

Variant	yeast fitness
C24U C66A	0.618
C24U C27U U47A A57G A70G	≤ 0.5
C24G A36U A40G U64C	≤ 0.5
C24U A45C G67A A70U	≤ 0.5
C24U A45C C49U	0.791
C24G G48A G58C	0.735
C24U A37G G39A G48C	≤ 0.5
C24G C27U	0.73
C24G C27A	0.616
C24U C27G	0.602
C24U C27U	0.972
C24G C30U C31A	≤ 0.5
C24G A36G A57C C61U	≤ 0.5
C24U C34G G63U A70U	0.542
C24A U28C C61A	≤ 0.5
C24U C62A A69G	0.502
C24U C62A A69C	0.524
C24G A43G	0.573
C24U C33A G44C U47C	0.674
C24A U26G A43C U64C	≤ 0.5
